Experimental data published in ChEMBL document CHEMBL4602724, “Validating the 1,2-Difluoro Motif As a Hybrid Bioisostere of CF3 and Et Using Matrix Metalloproteinases As Structural Probes” (J Med Chem, 2020).

What was measured:
[1] = molecular target: Matrix metalloproteinase-9 (Homo sapiens, UniProt P14780); assay: Inhibition of human active MMP9 using (7-methoxycoumarin-4-yl)acetyl-Pro-Leu-Gly-Leu-(3-(2,4-dinitrophenyl)-L-2,3-diamino-propionyl)Ala-Arg-NH2 as substrate preincubated for 30 mins followed by substrate addition and measured for 10 mins by fluorescence assay
How it was run: (§1)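 Human active enzyme at 2 nM was preincubated with compound (10 pM–1 mM) for 30 min at 37 °C in 50 mM Tris·HCl pH 7.5 with 0.2 M NaCl, 5 mM CaCl2, […] ZnSO4 and 0.05% Brij 35. Substrate was then added and fluorescence (ex 330/em 390 nm) followed at 37 °C. Initial 10-min linear rates were plotted against inhibitor concentration. IC50 is the mean of three experiments.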

[2] = molecular target: Collagenase 3 (Homo sapiens, UniProt P45452); assay: Inhibition of human active MMP13 using (7-methoxycoumarin-4-yl)acetyl-Pro-Leu-Gly-Leu-(3-(2,4-dinitrophenyl)-L-2,3-diamino-propionyl)Ala-Arg-NH2 as substrate preincubated for 30 mins followed by substrate addition and measured for 10 mins by fluorescence assay; how it was run: as §1
[3] = molecular target: Neutrophil collagenase (Homo sapiens, UniProt P22894); assay: Inhibition of human active MMP8 using (7-methoxycoumarin-4-yl)acetyl-Pro-Leu-Gly-Leu-(3-(2,4-dinitrophenyl)-L-2,3-diamino-propionyl)Ala-Arg-NH2 as substrate preincubated for 30 mins followed by substrate addition and measured for 10 mins by fluorescence assay; how it was run: as §1
[4] = molecular target: 72 kDa type IV collagenase (Homo sapiens, UniProt P08253); assay: Inhibition of human active MMP2 using (7-methoxycoumarin-4-yl)acetyl-Pro-Leu-Gly-Leu-(3-(2,4-dinitrophenyl)-L-2,3-diamino-propionyl)Ala-Arg-NH2 as substrate preincubated for 30 mins followed by substrate addition and measured for 10 mins by fluorescence assay; how it was run: as §1
Chain of 72 kDa type IV collagenase (P08253 whole entry): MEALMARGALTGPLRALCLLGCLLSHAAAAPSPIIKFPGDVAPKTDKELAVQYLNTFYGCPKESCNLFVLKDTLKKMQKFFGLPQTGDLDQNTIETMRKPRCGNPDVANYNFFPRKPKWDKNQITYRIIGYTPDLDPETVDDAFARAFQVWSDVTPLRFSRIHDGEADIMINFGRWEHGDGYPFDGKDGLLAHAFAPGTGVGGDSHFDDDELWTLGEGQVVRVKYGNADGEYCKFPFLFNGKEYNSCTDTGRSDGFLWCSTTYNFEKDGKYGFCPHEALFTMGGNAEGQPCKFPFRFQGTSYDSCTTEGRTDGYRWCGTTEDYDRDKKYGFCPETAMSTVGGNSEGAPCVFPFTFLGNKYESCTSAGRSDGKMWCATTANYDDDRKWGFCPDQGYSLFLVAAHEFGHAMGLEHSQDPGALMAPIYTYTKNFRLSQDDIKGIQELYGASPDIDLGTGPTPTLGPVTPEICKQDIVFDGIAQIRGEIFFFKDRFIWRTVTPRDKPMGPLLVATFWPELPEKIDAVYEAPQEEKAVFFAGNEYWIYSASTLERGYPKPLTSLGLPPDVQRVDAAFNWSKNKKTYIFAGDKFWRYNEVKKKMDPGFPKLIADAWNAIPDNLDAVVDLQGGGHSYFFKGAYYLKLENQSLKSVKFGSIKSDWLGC

Chain of Neutrophil collagenase (P22894 whole entry): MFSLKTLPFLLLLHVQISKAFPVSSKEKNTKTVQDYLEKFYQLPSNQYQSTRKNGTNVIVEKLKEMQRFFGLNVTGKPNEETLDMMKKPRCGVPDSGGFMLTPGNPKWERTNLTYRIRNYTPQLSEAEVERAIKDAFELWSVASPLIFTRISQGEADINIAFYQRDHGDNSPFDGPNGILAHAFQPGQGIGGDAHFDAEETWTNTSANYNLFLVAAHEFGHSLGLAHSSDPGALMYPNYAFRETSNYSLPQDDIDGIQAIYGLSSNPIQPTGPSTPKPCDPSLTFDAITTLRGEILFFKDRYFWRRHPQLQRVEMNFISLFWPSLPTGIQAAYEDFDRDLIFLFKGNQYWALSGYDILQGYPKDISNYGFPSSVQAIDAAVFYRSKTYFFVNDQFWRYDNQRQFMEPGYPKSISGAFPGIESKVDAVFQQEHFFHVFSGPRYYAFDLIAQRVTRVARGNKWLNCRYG
Chain of Matrix metalloproteinase-9 (P14780 whole entry): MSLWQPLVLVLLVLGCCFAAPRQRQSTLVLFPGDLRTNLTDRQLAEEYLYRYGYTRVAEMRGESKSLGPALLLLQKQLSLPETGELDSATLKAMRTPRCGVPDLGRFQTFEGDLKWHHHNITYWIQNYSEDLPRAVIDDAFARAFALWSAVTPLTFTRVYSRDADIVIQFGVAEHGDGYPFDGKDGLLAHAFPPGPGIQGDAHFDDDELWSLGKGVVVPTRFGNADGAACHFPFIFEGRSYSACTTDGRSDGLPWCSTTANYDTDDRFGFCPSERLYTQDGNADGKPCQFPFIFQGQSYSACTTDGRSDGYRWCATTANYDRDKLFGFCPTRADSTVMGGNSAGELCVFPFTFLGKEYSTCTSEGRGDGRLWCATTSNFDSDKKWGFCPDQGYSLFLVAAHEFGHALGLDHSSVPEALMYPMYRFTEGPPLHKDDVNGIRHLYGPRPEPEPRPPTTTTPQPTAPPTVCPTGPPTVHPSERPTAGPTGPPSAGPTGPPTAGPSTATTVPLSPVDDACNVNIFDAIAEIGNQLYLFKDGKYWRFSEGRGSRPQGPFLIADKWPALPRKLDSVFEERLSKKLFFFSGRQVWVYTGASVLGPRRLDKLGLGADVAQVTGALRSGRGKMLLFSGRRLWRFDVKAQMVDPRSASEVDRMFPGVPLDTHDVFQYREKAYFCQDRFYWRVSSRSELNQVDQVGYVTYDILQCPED

| Compound | IC50 ([1]; read-out: IC50) [µM] | IC50 ([2]; read-out: IC50) [µM] | IC50 ([3]; read-out: IC50) [µM] | IC50 ([4]; read-out: IC50) [µM] | IC50 [1] | IC50 [2] | IC50 [3] | IC50 [4] |
| --- | --- | --- | --- | --- | --- | --- | --- | --- |
| CCCCCCCCC1(Cc2ccccc2)C(=O)NC(=O)NC1=O | 0.022 | 0.214 | 0.157 | 0.288 |  |  |  |  |
| CCCCCCCCCC1(Cc2ccccc2)C(=O)NC(=O)NC1=O | 0.005 | 0.18 | 0.096 | 0.21 |  |  |  |  |
| CC(C)CCCCCCCC1(Cc2ccccc2)C(=O)NC(=O)NC1=O |  |  |  |  | Nd(Insoluble) | Nd(Insoluble) | Nd(Insoluble) | Nd(Insoluble) |
| O=C1NC(=O)C(CCCCCCCC(F)(F)F)(Cc2ccccc2)C(=O)N1 | 0.052 | 0.753 | 0.229 | 0.567 |  |  |  |  |
| CCCCCCCCC1(Cc2ccc(OC)cc2)C(=O)NC(=O)NC1=O | 0.003 | 0.094 | 0.073 | 0.042 |  |  |  |  |
| CCCCCCCCCC1(Cc2ccc(OC)cc2)C(=O)NC(=O)NC1=O | 0.093 | 0.083 | 0.084 | 0.094 |  |  |  |  |
| COc1ccc(CC2(CCCCCCCC(C)C)C(=O)NC(=O)NC2=O)cc1 | 0.06 | 0.225 | 0.281 | 0.207 |  |  |  |  |
| COc1ccc(CC2(CCCCCCCC(F)(F)F)C(=O)NC(=O)NC2=O)cc1 | 0.062 | 0.177 | 0.187 | 0.209 |  |  |  |  |
| COc1ccc(CC2(CCCCCCC(F)CF)C(=O)NC(=O)NC2=O)cc1 (stereo not drawn) | 0.047 | 0.017 | 0.165 | 0.411 |  |  |  |  |
| O=C1NC(=O)C(CCCCCCCC(F)CF)(Cc2ccccc2)C(=O)N1 (stereo not drawn) | 0.06 | 0.163 | 0.18 | 0.32 |  |  |  |  |
| O=C1NC(=O)C(CCCCCCC(F)CF)(Cc2ccccc2)C(=O)N1 (stereo not drawn) | 0.123 | 0.127 | 0.125 | 0.253 |  |  |  |  |
| COc1ccc(CC2(CCCCCCCC(F)CF)C(=O)NC(=O)NC2=O)cc1 (racemic) | 0.026 | 0.064 | 0.11 | 0.139 |  |  |  |  |
